Screens (PubChem BioAssay)
D1 mod: allosterically modulates the human D1 dopamine receptor; P21728; HEK293 D1, CRE-luciferase, dopamine EC30 potentiation; actives deviate in either direction; B-score at 10 µM; 58,000 tested, 5.9% active; AID 641;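 active means luminescence count or its row- and column-corrected plate score outside the 99.7% band of the plate's sample wells, on either side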
PostGolgi ctrl: yeast control strain growth, post-Golgi counter-screen. inhibition, % at 10 µM. 98,000 tested, 5% active. efflux-deficient yeast background strain, growth absorbance A615, 16 h
DAT uptake mod: modulates human dopamine transporter uptake under cocaine; Q01959; LLC-PK1 hDAT cells, [14C]-dopamine uptake with cocaine IC80; actives deviate in either direction; B-score at 10 µM; 110,000 tested, 1.3% active; AID 449768;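 active means Z score or B-score, a plate-position-corrected score, falls beyond the plate's 99.7% confidence bounds, in either direction; inactive means both scores lie inside the 99.7% bounds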;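 further: scored against the spread of the other compound wells on the same plate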
Target sequence (Q01959 whole entry, looked up): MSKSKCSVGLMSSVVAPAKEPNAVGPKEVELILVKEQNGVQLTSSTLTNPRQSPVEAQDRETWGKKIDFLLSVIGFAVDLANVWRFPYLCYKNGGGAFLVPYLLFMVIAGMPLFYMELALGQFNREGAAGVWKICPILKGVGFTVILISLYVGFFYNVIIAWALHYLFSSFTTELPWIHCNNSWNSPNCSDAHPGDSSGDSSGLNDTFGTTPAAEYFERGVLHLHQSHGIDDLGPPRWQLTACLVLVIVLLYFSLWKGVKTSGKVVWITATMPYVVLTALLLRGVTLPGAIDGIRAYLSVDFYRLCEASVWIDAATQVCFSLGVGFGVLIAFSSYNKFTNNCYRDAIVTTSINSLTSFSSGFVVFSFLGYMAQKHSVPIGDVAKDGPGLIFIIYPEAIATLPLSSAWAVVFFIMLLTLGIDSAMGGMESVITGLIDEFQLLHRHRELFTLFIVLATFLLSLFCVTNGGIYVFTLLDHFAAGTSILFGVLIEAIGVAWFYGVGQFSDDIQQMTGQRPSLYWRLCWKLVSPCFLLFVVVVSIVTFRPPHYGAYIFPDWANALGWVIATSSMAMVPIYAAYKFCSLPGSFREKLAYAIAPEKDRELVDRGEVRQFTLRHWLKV
E coli WT exp: blocks growth of wild type E. coli BW25113. OD600 absorbance. growth inhibition, % at 100 µM. 98,000 tested, 0.15% active;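 active means growth inhibition above about 50% at one test dose, limit read from the data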;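 further: growth measured after 20 h incubation at 37 °C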
Ecoli tolC: blocks growth of E. coli BW25113 tolC mutant; OD615; growth inhibition, % at 10 µM (by protocol); 65,000 tested, 2.2% active;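 active means growth inhibition at or above a cutoff equal to the mean over every tested compound plus 3 SD, cut at about 60% in these data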;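 further: growth measured after 20 h incubation at 37 °C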
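test system = E. coli BW25113 ΔtolC::kan bacteria | medium = LB with kanamycin 50 µg/mL | signal = OD at 615 nm | schedule = 37 °C, 20 h exposure | evaluation = % inhibition of E. coli growth | compound dosing = one dose of 10 µM final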
PostGolgi yeast: growth inhibition of a yeast mutant, post-Golgi transport screen. post-Golgi transport phenotypic cell assay. inhibition, % at 10 µM. 98,000 tested, 0.9% active. AID 739;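 further: yeast cells grown in 1536-well plates; yeast grown about 18 h at 30C before absorbance read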
Starred values were filed as active, the others as inactive. Only some compounds are listed: those with a hit (about 9.3% of all), similar ones and a draw of the others. Unless noted, no stated cut-off is given here; in the data, active means inhibition above about 30%; inactive means the rest.

Results for Clc1ccc(-c2nnc3sc(Cc4cccs4)nn23)c(Cl)c1 ?
PostGolgi ctrl: 50*; DAT uptake mod: 0.15; E coli WT exp: -2; Ecoli tolC: 18; PostGolgi yeast: -12

What do the screens show for `O=C(Cc1ccccc1F)Nc1nc(-c2cccs2)cs1`?
D1 mod: 0.31; PostGolgi ctrl: 6; DAT uptake mod: 3.4*; E coli WT exp: -1; Ecoli tolC: 91*; PostGolgi yeast: 10

Results for CCn1c(CSc2nnc(-c3ccc4c(c3)OCO4)o2)nc2cc(S(=O)(=O)N(C)C)ccc21 ?
PostGolgi ctrl: 2; DAT uptake mod: 1.4; E coli WT exp: -11; Ecoli tolC: 9; PostGolgi yeast: -3

How did COc1ccc(C(=O)CC(Nc2ccc([N+](=O)[O-])cc2)c2ccc(Cl)cc2)cc1 (configuration not stated) do in these assays?
PostGolgi ctrl: 15; DAT uptake mod: -0.47; E coli WT exp: -25; PostGolgi yeast: -9

Results for CCOC(=O)c1cc(C(=O)c2cccs2)n2ccc(C(C)=O)cc12 ?
PostGolgi ctrl: 82*; DAT uptake mod: -0.47; E coli WT exp: -11; PostGolgi yeast: 1

Results for O=C(Cc1c[nH]c2ccccc12)NCc1ccc2c(c1)OCO2 ?
D1 mod: -1.3; PostGolgi ctrl: 1; DAT uptake mod: 0.7; E coli WT exp: 12; Ecoli tolC: -4; PostGolgi yeast: 8

How did CN(C)c1nc(N)nc(N(c2ccccc2)c2ccccc2)n1 do in these assays?
D1 mod: 0.19; PostGolgi ctrl: 29; DAT uptake mod: 1.1; E coli WT exp: -4; Ecoli tolC: 5; PostGolgi yeast: 1

Results for COC(=O)C(C)Sc1nc2c(c(=O)n(C)c(=O)n2C)n1CCC(C)C (configuration not stated) ?
Ecoli tolC: 3

What do the screens show for `O=[N+]([O-])c1ccc(N/N=C/c2c[nH]c3ccccc23)cc1`?
PostGolgi ctrl: 91*; DAT uptake mod: -0.51; E coli WT exp: -11; PostGolgi yeast: 99*

Results for O=S(=O)(c1ccccc1)c1nc(-c2ccccc2Cl)oc1NCCN1CCOCC1 ?
PostGolgi ctrl: 15; DAT uptake mod: -0.028; E coli WT exp: -13; PostGolgi yeast: 8

How did Cc1ccc(OCC(=O)N/N=C\c2c(C)n(C)c3ccccc23)c([N+](=O)[O-])c1 do in these assays?
PostGolgi ctrl: 54*; DAT uptake mod: 1.3; E coli WT exp: -6; PostGolgi yeast: -1

What do the screens show for `O=C(c1ccc([N+](=O)[O-])cc1)N(Cc1ccc(Cl)cc1)N1C(=O)CCCC1=O`?
PostGolgi ctrl: 24; DAT uptake mod: -6.6*; E coli WT exp: -1; PostGolgi yeast: -1

What do the screens show for `O=C(CCCCn1c(=O)c2ccccc2n(CC(=O)Nc2ccc(F)cc2)c1=O)NCc1ccco1`?
D1 mod: 1.3; PostGolgi ctrl: 12; DAT uptake mod: -0.41; E coli WT exp: -1; Ecoli tolC: -18; PostGolgi yeast: -8

How did Cc1cccc(-c2c3c(=O)n(C)c(=O)n(C)c3cn2C(C)(C)C)c1 do in these assays?
D1 mod: 1.6; PostGolgi ctrl: 3; DAT uptake mod: 0.89; E coli WT exp: -6; Ecoli tolC: 5; PostGolgi yeast: 1

Results for NC(=O)CS(=O)(=O)c1nc2ccccc2n1CC(=O)N1CCCCC1 ?
D1 mod: 0.52; PostGolgi ctrl: 4; DAT uptake mod: -0.51; E coli WT exp: 4; Ecoli tolC: -4; PostGolgi yeast: 3

What do the screens show for `O=c1cc(N2CCCCC2)c(-c2ccccc2)nn1Cc1cccc(Cl)c1`?
PostGolgi ctrl: 31*; DAT uptake mod: -0.73; E coli WT exp: -11; PostGolgi yeast: -4

How did Cc1cccc(NC(=O)COc2nsnc2N2CCOCC2)c1 do in these assays?
PostGolgi ctrl: 8; DAT uptake mod: 0.41; E coli WT exp: 2; Ecoli tolC: 10; PostGolgi yeast: 7

Results for Cc1ccc(Oc2ccc(-c3nc(N)nc(N)n3)cc2)cc1C ?
PostGolgi ctrl: 50*; DAT uptake mod: 0.084; E coli WT exp: -5; PostGolgi yeast: -2

What do the screens show for `COc1ccc(NC(=O)CN2C(=O)C(C)Oc3ccccc32)c(OC)c1` (configuration not stated)?
D1 mod: -0.62; PostGolgi ctrl: 15; DAT uptake mod: 2.3*; E coli WT exp: -8; Ecoli tolC: -8; PostGolgi yeast: -1

Results for Cc1cc(C)n2nc(SCc3cc(=O)n4c(C)cccc4n3)nc2n1 ?
D1 mod: 4.3; Ecoli tolC: -11

Results for CSc1nc2ncc3c(n2n1)CC1c2ccccc2CCN1C3=O (configuration not stated) ?
PostGolgi ctrl: 32*; DAT uptake mod: 1.1; E coli WT exp: -1; PostGolgi yeast: 3

What do the screens show for `COCCCn1c(SCC(=O)N2CC(=O)Nc3ccccc32)nnc1-c1ccoc1C`?
D1 mod: 0.3; PostGolgi ctrl: 8; DAT uptake mod: -2.4*; E coli WT exp: 3; Ecoli tolC: -6; PostGolgi yeast: -4

How did C=CCn1c(Cc2cccs2)nnc1SCC(=O)NCc1ccco1 do in these assays?
PostGolgi ctrl: 5; DAT uptake mod: -0.82; E coli WT exp: 4; PostGolgi yeast: -6

How did CCc1ccc2oc(=O)cc(CN(C)Cc3ccccc3)c2c1 do in these assays?
D1 mod: 0.028; PostGolgi ctrl: 28; DAT uptake mod: -0.013; E coli WT exp: -7; Ecoli tolC: 100*; PostGolgi yeast: 7

How did COc1cc2nc(NCCCN3CCN(C)CC3)n3nc(-c4ccccc4)nc3c2cc1OC do in these assays?
PostGolgi ctrl: 0; DAT uptake mod: 0.57; E coli WT exp: -15; PostGolgi yeast: 7

How did O=C(C1=C[C@H](c2ccc(Br)cc2)C[C@H](OCCCCO)O1)N1CCN(Cc2ccccc2)CC1 do in these assays?
DAT uptake mod: 1.9

Results for CCCCC(=O)Nc1ccccc1C(=O)N1CCOCC1 ?
DAT uptake mod: 0.002

How did CCN1CC(CCN2CCOCC2)C(c2ccccc2)(c2ccccc2)C1=O (configuration not stated) do in these assays?
DAT uptake mod: -0.055

How did COc1ccccc1NC(=O)CN1CCN(CC(=O)Nc2ccc(Cl)c(C(F)(F)F)c2)CC1 do in these assays?
D1 mod: -0.018; PostGolgi ctrl: 82*; DAT uptake mod: 0.95; E coli WT exp: -2; Ecoli tolC: 26; PostGolgi yeast: -2

What do the screens show for `CCOC(=O)c1ccc(NC(=O)CCc2nc(-c3ccccc3Cl)no2)cc1`?
D1 mod: -0.3; PostGolgi ctrl: 17; E coli WT exp: 5; Ecoli tolC: 99*; PostGolgi yeast: -3
